Assay [1] deals with T1, Peroxisome proliferator-activated receptor alpha (Homo sapiens) (UniProt Q07869).
T1 sequence (whole entry): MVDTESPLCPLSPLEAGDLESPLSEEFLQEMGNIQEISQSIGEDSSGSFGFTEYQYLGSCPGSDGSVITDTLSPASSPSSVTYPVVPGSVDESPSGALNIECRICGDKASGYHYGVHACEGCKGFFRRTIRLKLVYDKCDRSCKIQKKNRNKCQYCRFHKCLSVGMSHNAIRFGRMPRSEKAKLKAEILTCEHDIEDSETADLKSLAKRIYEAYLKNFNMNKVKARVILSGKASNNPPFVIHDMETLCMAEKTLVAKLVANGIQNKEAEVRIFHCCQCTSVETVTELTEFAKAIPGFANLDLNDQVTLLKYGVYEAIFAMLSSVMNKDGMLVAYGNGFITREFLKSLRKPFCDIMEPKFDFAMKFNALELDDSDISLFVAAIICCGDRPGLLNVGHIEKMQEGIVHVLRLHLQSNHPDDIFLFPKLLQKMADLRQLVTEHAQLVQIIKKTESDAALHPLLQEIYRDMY
As to the kind of experiment: Activation of human PPARalpha assessed as receptor-GST-TIF2 interaction by GST pull down assay.

The subject of assay [2] is Mus musculus. The assay can be described thus: Inhibition of […]-induced decrease in locomotor activity in ip dosed mouse after 15 mins. The assay is classed as functional, organism-based.
Assay [3] deals with Mus musculus. The assay can be described thus: Inhibition of […]-induced hypothermia in mouse assessed as rectal temperature at 3 mg/kg ip after 15 mins. Also noted: dose 3 mg/kg. The assay is classed as functional, organism-based. The procedure, abridged:
(§1)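 Male 129S1/SvImJ mice given compound ip together with WIN 2 mg/kg ip; rectal temperature taken by probe at 3 cm depth before and 15 min after injection; compared with WIN alone by Student's t-test.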

For assay [4], the system named is Mus musculus. As to the kind of experiment: Effect on rectal temperature in mouse at 3 mg/kg, ip after 15 mins. The assay is classed as functional, organism-based. On the set-up: dose 3 mg/kg. In a few lines: (§2)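 Adult male 129S1/SvImJ mice (25–30 g); rectal temperature measured with a probe at 3 cm depth before dosing and 15 min after ip injection; tests run 9:00–15:00 h; mean ± SEM.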

The subject of assay [5] is Rattus norvegicus. As to the kind of experiment: Inhibition of food intake in 24 hrs food-deprived Wistar rat assessed at 0.3 mg/kg, ip. The assay is classed as functional, organism-based. Also noted: dose 0.3 mg/kg. In a few lines:
(§3)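 Male Wistar rats (250–450 g), habituated to handling, food-deprived 24 h with water available; compound suspended in saline with Tween 80, given ip; 15 min later returned to home cage with weighed food; intake (g/kg) measured at 30, 60, 120 and 240 min; ≥8 rats per group, ANOVA vs vehicle.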

In assay [6] the test system is Rattus norvegicus. The assay can be described thus: Inhibition of food intake in 24 hrs food-deprived Wistar rat assessed at 3 mg/kg, ip. The assay is classed as functional, organism-based. On the set-up: dose 3 mg/kg. The procedure, abridged:
as §3

Assay [7] has as its target Peroxisome proliferator-activated receptor alpha (Homo sapiens) (UniProt Q07869). The assay can be described thus: Agonist activity at human PPARalpha expressed in human MCF7 cells coexpressing TIF2 by luciferase reporter gene assay. In general terms: In a reporter assay the amount or activity of a reporter protein is the signal.
Assay [8] relates to Mus musculus. The assay can be described thus: Effect on rectal temperature in mouse at 10 mg/kg, ip after 15 mins. The assay is classed as functional, organism-based. Also noted: dose 10 mg/kg. In a few lines: as §2
In assay [9] the test system is Mus musculus. The assay can be described thus: Inhibition of […]-induced hypothermia in mouse assessed as rectal temperature at 10 mg/kg ip after 15 mins. The assay is classed as functional, organism-based. On the set-up: dose 10 mg/kg. In a few lines:
as §1

Calls of active or inactive are those of the source. The calls are words filed in the database; no cut-off is given here.

As for `CCCCCCCCCCCCCCCCNC(=O)c1cc(-c2ccc(Cl)cc2)n(-c2ccccc2)n1`, the result (in assay [1]; in the assay on Mus musculus [3]; in the assay on Mus musculus [4]) was inactive. Moreover, the outcome in the assay on Mus musculus [2] was Active.

Turning to `CCCCCCCC/C=C\CCCCCCCCNC(=O)c1nn(-c2ccc(Cl)cc2Cl)c(-c2ccc(Cl)cc2)c1C`, the outcome in assay [1] was Active.

For the molecule `CCCCCCCC/C=C\CCCCCCCCNC(=O)c1cc(-c2ccc(Cl)cc2)n(-c2ccccc2)n1`, the result (in the assay on Rattus norvegicus [5]; in the assay with Rattus norvegicus [6]; in assay [1]) was Active. Besides, the result in the assay on Mus musculus [3] and with Mus musculus [4] was inactive.

Consider `CCCCCCCC/C=C\CCCCCCCCNC(=O)c1cc(-c2ccc(Cl)cc2)n(-c2ccc(Cl)cc2Cl)n1`, for which the outcome in [1] was Active.

With `CCCCCCCC/C=C\CCCCCCCCNC(=O)c1cc(-c2ccc(Cl)cc2)n(-c2ccc(Cl)cc2)n1`, the outcome in the assay on Rattus norvegicus [5] and in the assay on Rattus norvegicus [6] was inactive. Further, the outcome (in [1]; in the assay with Mus musculus [3]) was Active.

Take `Cc1c(C(=O)NN2CCCCC2)nn(-c2ccc(Cl)cc2Cl)c1-c1ccc(I)cc1`: the outcome in [7] was inactive.

For `CCCCCCCCCCCCCCCCNC(=O)c1cc(-c2ccc(Cl)cc2)n(-c2ccc(Cl)cc2)n1`, the outcome (in assay [1]; with Mus musculus [8]; with Mus musculus [9]) was inactive.

On to `CCCCCCCCCCCCCCCCNC(=O)c1nn(-c2ccc(Cl)cc2Cl)c(-c2ccc(Cl)cc2)c1C`, for which the result (in the assay with Rattus norvegicus [5]; with Rattus norvegicus [6]; in [1]) was inactive.

Consider `CCCCCCCCCCCCCCCCNC(=O)c1cc(-c2ccc(Cl)cc2)n(-c2ccc(Cl)cc2Cl)n1`, for which, in assay [1], the outcome was inactive.

For the origin of these results see ChEMBL document CHEMBL1151688, “Antiobesity designed multiple ligands: Synthesis of pyrazole fatty acid amides and evaluation as hypophagic agents” (Bioorg Med Chem, 2008).
